This is a sample that favours compounds with a hit; in the whole collection about 12% have one here.
L major viab: inhibitors of Leishmania major promastigote growth; Leishmania major promastigotes, resazurin fluorescence viability; inhibition, % at 10 µM; actives 9% (n = 200,000);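 note: promastigotes grown with compound for 44 hours at 28 °C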
Rad51 HR inh: blocks human Rad51 in homologous recombination. Q06609. hRad51 DNA strand exchange, fluorescence dequenching. inhibition, % at 10 µM. actives 0.085% (n = 200,000). AID 1385;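 active = inhibition above 40% at the single screening dose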
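Material: hRad51 filaments on single-stranded DNA; Reagent: Donor/quencher-labelled 47-bp dsDNA substrate; Compound: 10 µM final, single point; Schedule: 37 °C 15-min filament assembly, 30-min compound preincubation, 15-min exchange; Technique: FRET fluorescence, excitation 485 nm, emission 520 nm; Benchmarks: control wells and blank wells on each plate.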
Wee1 degr inh: human Wee1 degradation inhibition, primary screen | P30291 | HeLa Luc-Wee1K328M stability, luciferase luminescence; 100% = proteasome inhibitor MG132 effect | reporter increase, % at 5 µM | AID 1321 | actives 1.2% (n = 220,000);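 active = activation above the mean of all tested compounds plus 3 SD, set per screening run, cut at about 8.8% in these data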;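 note: cells exposed to compound for 20 h before luminescence read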
Target sequence (P30291 whole entry K328M): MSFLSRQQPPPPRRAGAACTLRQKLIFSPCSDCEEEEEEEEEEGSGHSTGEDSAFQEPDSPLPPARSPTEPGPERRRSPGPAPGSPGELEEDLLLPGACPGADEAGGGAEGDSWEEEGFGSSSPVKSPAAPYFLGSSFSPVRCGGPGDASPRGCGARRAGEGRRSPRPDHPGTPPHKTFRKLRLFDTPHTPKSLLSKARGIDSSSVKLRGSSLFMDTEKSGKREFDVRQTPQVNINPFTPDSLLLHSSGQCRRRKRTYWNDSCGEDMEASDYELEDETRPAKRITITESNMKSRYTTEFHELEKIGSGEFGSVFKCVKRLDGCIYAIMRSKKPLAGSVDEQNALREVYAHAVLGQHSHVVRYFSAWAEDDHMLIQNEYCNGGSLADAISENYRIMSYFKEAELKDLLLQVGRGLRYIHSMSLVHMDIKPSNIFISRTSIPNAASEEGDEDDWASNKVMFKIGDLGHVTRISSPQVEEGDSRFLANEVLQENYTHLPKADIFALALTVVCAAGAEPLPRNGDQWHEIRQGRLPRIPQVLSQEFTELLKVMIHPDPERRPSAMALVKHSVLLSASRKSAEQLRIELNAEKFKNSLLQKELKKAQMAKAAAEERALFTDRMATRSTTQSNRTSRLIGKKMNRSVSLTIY
Arbovirus anti: blocks arbovirus infection. actives 0.37% (n = 200,000). inhibition, % at 10 µM. arbovirus infection cell-based antiviral screen; in the data active = inhibition above about 30%
CHOP inhibitor: blocks CHOP induction under ER stress; inhibition, % at 10 µM; actives 3.8% (n = 220,000); AID 2732; CHO-K1 CHOP-promoter luciferase, tunicamycin-induced, 15-18 h;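 active = compounds that reduced the stress-induced luciferase reporter signal by more than about 70% of percent inhibition, limit read from the data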
PKD1 kinase inh: blocks activity of human protein kinase D1; Q15139; PKD1 kinase fluorescence polarization assay; inhibition, % (no concentration beside the values); AID 797; actives 0.056% (n = 200,000)
Wee1 stab conf: human Wee1 degradation inhibition, confirmation; shares compounds with Wee1 degr inh; HeLa Luc-Wee1K328M degradation, luminescence; vehicle 0%, proteasome-blocked wells 100%; activation, % at 5 µM; actives 4% (n = 1,100); AID 1410; in the data active = activation above about 8.9%
A number is an active result; i = inactive; nt = no result shown. Cut-off read from the data, not from the text of the source, unless noted: active = inhibition above about 50%; inactive = the rest.

SMILES | L major viab | Rad51 HR inh | Wee1 degr inh | Arbovirus anti | CHOP inhibitor | PKD1 kinase inh | Wee1 stab conf
O=C(NNC(=O)C1CCN(Cc2ccccc2)CC1)c1cccs1 | i | i | i | i | i | i | nt
O=C(NCCCn1ccnc1)C(=O)NCC(c1cccnc1)N1CCN(c2ccccc2)CC1 (stereo unspecified) | i | i | i | i | i | i | nt
O=C(O)c1ccc(/C=N/Nc2ccc(C(F)(F)F)cn2)cc1 | i | i | 12.7 | i | i | i | i
O=C(CSCc1ccccc1)Nc1ccc2c(c1)OCO2 | i | i | 12.1 | i | i | i | i
Nc1nc(-c2ccc(Cl)cc2)nn1C(=O)c1cccs1 | i | i | i | i | i | i | nt
O=C(O)c1cccc(N/N=C/c2cn(-c3ccccc3)nc2-c2cccs2)c1 | i | i | i | i | i | i | nt
CCOC(=O)C1=C(C)NC(=S)NC1/C=C/c1ccccc1 (stereo unspecified) | i | i | 16 | i | i | i | i
O=C(CS(=O)(=O)c1ccccc1)N1CCc2ccccc21 | i | i | 12 | i | i | i | i
CCn1c(=O)n(CC(=O)Nc2cc(OC)c(OC)c(OC)c2)c(=O)c2ccccc21 | i | i | i | i | i | i | nt
CN(C)c1ccc(-c2nnc(-c3cccs3)o2)cc1 | i | i | 15 | i | i | i | i
CCOC(=O)CSc1nc2cc(C(F)(F)F)cnc2n1C | nt | i | 11 | nt | i | nt | i
Cc1ccc2nc(NC(=O)COC(=O)c3ccco3)sc2c1 | i | i | 11 | i | i | i | i
CC(C)n1nc(C(=O)Nc2nc3ccccc3[nH]2)c2ccccc2c1=O | i | i | i | i | i | i | nt
COC(=O)c1ccc(=O)c2nc3/c(=C/O)c(O)cc(=O)c3[nH]c12 | nt | i | i | nt | i | nt | nt
CCOc1ccc(NC(=O)C2C3CC/C=C\CCC32)cc1 (stereo unspecified) | nt | i | 11 | nt | i | nt | i
CCOC(=O)C1=C(O)C(=O)N(Cc2ccccc2)CC1 | i | nt | i | i | i | i | nt
COc1ccc(S(=O)(=O)Nc2ccc(NC(C)=O)cc2)cc1Br | i | i | i | i | i | i | nt
Brc1ccc(C2=Nn3c(Cn4nnc5ccccc54)nnc3SC2)cc1 | nt | i | i | nt | i | nt | nt
CCOC(=O)c1c(-c2ccccc2)oc2ccc(OC(C)=O)cc12 | i | i | 13 | i | i | i | i
CC(C)C(=O)Nc1ccc2nn(-c3ccccc3)nc2c1 | i | i | i | i | i | i | nt
Nc1[nH]n(-c2ccccc2)c(=O)c1N=Nc1ccc2c(c1)OCO2 | nt | i | 12.0 | nt | i | nt | i
Cc1noc(C)c1C(=O)Nc1ccc(F)cc1F | i | i | i | i | i | i | nt
CC1c2ccsc2CCN1C(=O)NC(=O)c1ccc(Cl)cc1 (stereo unspecified) | nt | i | 14 | nt | i | nt | i
COc1ccccc1NS(=O)(=O)c1cc(NC(=O)CNC(=O)c2ccc(C)s2)ccc1Cl | i | i | i | i | i | i | nt
O=C(C1=C[C@@H](c2coc3ccccc3c2=O)C[C@@H](OCc2ccc(CO)cc2)O1)N1CCN(Cc2ccc3c(c2)OCO3)CC1 | i | i | 22.9 | i | i | i | i
SMILES | L major viab | Rad51 HR inh | Wee1 degr inh | Arbovirus anti | CHOP inhibitor | PKD1 kinase inh | Wee1 stab conf
OCCN(CCO)c1ncnc2c1sc1nc(N3CCOCC3)c3c(c12)CCCC3 | i | i | 13.9 | i | i | i | i
C(=N\Nc1nc2ccccc2[nH]1)/c1ccc2c(c1)OCO2 | 96.3 | i | 12.4 | i | i | i | i
Nc1nc(Sc2c([N+](=O)[O-])cc(C(F)(F)F)cc2[N+](=O)[O-])n[nH]1 | nt | i | i | nt | i | nt | nt
CC(=O)Nc1ccc(S(=O)(=O)N2CCN(c3cnn(C)c(=O)c3Cl)CC2)cc1 | i | i | i | i | i | i | nt
C=CCCC(=O)Nc1nc(C)c(-c2csc(Nc3cccc(OC)c3)n2)s1 | i | i | i | i | i | i | nt
Cn1nc2c3ccccc3n(Cc3ccccc3)c2nc1=S | nt | i | i | nt | i | nt | nt
O=c1c(Cc2c(F)cccc2Cl)c(O)ccn1CC1CCCO1 (stereo unspecified) | i | i | 12 | i | i | i | i
Cn1nc(C(=O)NCc2cccs2)c2ccccc2c1=O | i | i | i | i | i | i | nt
Cc1cccc(C)c1NC(=O)c1c(-c2ccccc2)noc1C | i | i | 11 | i | i | i | i
O=C(O)Cc1ccc(NC(=O)CCN2C(=O)c3ccc([N+](=O)[O-])cc3C2=O)cc1 | i | i | 15 | i | i | i | i
O=C(/C=C/c1cccc(Cl)c1)NCCN1CCOCC1 | i | i | i | i | i | i | nt
CCCn1ncc(CN2CCN(Cc3ccc(C)o3)C(CCO)C2)c1C (stereo unspecified) | nt | i | 11 | nt | i | nt | i
Nc1c(C(=O)O)sc2nc(-c3ccccc3)cc(-c3ccccc3)c12 | nt | i | 11 | nt | i | nt | i
O=[N+]([O-])c1cccc(/C=N/Nc2nnc(-c3ccccc3)c(-c3ccccc3)n2)c1 | i | i | i | i | i | i | nt
CC(=O)c1ccc(N2CCN(C(=O)Nc3ccc(Cl)cc3)CC2)cc1 | i | i | i | i | i | i | nt
COc1ccc(C(=O)COc2ccc(F)cc2)c(O)c1 | nt | i | 18 | nt | i | nt | i
CNC(=S)N1CCN(c2nc3ccccc3s2)CC1 | i | i | i | i | i | i | nt
COc1ccccc1N1CCN(C(=O)c2ccc(S(=O)(=O)N3CCCCCC3)cc2)CC1 | i | i | 11 | i | i | i | i
Cc1cc(C)cc(NC(=O)Nc2ccccc2N2CCCCC2)c1 | nt | i | i | nt | i | nt | nt
NCCCC[C@H]1CNC(=S)N1CCc1cccc(F)c1 | i | i | i | i | i | i | nt
O=C(/C=C\Nc1ccc(Br)cc1)c1cccnc1 | i | i | 11.0 | i | i | i | i
CC(=O)Nc1nc(C)c(CCC2OCCO2)c(=O)[nH]1 | nt | i | 11 | nt | i | nt | i
CC(C)=NNc1nc(-c2ccc([N+](=O)[O-])cc2)cs1 | i | i | i | i | i | i | nt
O=C(CSc1ccc2nnc(CCNS(=O)(=O)c3ccccc3)n2n1)Nc1nc2ccccc2s1 | i | i | i | i | i | i | nt
O=C(CCSCc1ccccc1F)NCc1cccs1 | i | i | 11 | i | i | i | i
COc1ccc(CNCCC2(Cc3ccccc3)CC(C)N(C)CC2C)cc1OC (stereo unspecified) | i | i | 17 | i | i | i | i
Cc1cccc(N2C(=O)C(O)=C(C(=O)c3cccs3)C2c2ccc(Cl)cc2)n1 (stereo unspecified) | nt | nt | i | nt | i | nt | nt
C=CCn1c(SCC(=O)Nc2ccccc2CC)nnc1-c1ccncc1 | i | i | 13.4 | i | i | i | i

Source: PubChem (several laboratories)
